# Test results taken from ChEMBL document CHEMBL1158326, “Isolation, synthesis, and antiplatelet aggregation activity of resveratrol 3-O-beta-D-glucopyranoside and related compounds” (J Nat Prod, 1997).
# System: Platelet
# Test: Inhibition of adenosine diphosphate-induced platelet aggregation in human platelet-rich plasma
# Assay type: functional, cell-free
# Procedure, shortened: (§1)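 Citrated human PRP from forearm-vein blood (3.8% citrate 1:9, spun 1250 rpm for 18 min at room temperature), adjusted to […] with PPP. Platelets stirred at 1000 rpm and preincubated 3 min at 37 °C with compound or 0.25% DMSO. Inducers were ADP 6 µM, adrenalin 2 µM, arachidonic acid 100 µM, or collagen. Turbidimetric aggregometry read-out; IC50 given as mean ± SE.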
row,Compound,IC50
1,COc1ccc(/C=C/c2cc(O)cc(O[C@@H]3O[C@H](CO)[C@@H](O)[C@H](O)[C@H]3O)c2)cc1,300 µg/mL
2,COc1ccc(/C=C\c2cc(O)cc(O)c2)cc1,101 µg/mL
3,COc1ccc(/C=C/c2cc(O[C@@H]3O[C@H](CO)[C@@H](O)[C@H](O)[C@H]3O)cc(O[C@@H]3O[C@H](CO)[C@@H](O)[C@H](O)[C@H]3O)c2)cc1,300 µg/mL
4,COc1ccc(/C=C/c2cc(OC)c(OC)c(OC)c2)c(O[C@@H]2O[C@H](CO)[C@@H](O)[C@H](O)[C@H]2O)c1,300 µg/mL
5,COc1ccc(/C=C\c2cc(O[C@@H]3O[C@H](CO)[C@@H](O)[C@H](O)[C@H]3O)cc(O[C@@H]3O[C@H](CO)[C@@H](O)[C@H](O)[C@H]3O)c2)cc1,300 µg/mL
6,COc1ccc(/C=C\c2cc(O)cc(O[C@@H]3O[C@H](CO)[C@@H](O)[C@H](O)[C@H]3O)c2)cc1,198 µg/mL
7,COc1ccc(/C=C/c2cc(OC)c(OC)c(OC)c2)c(O)c1,300 µg/mL
8,COc1ccc(/C=C\c2cc(OC)c(OC)c(OC)c2)cc1O [COMBRETASTATIN A4],75.2 µg/mL
9,COc1ccc(/C=C\c2cc(OC)c(OC)c(OC)c2)c(O)c1O [COMBRETASTATIN A-1],60.6 µg/mL
10,OC[C@H]1O[C@@H](Oc2cc(O)cc(/C=C/c3ccc(O)cc3)c2)[C@H](O)[C@@H](O)[C@@H]1O [PICEID],84.9 µg/mL
11,COc1ccc(/C=C/c2cc(O)cc(O)c2)cc1 [RESVERATROL 4'-METHYL ETHER],119 µg/mL
12,OC[C@H]1O[C@@H](Oc2cc(O)cc(/C=C\c3ccc(O)cc3)c2)[C@H](O)[C@@H](O)[C@@H]1O [Z-PICEID],120 µg/mL

# System: Platelet
# Test: Inhibition of collagen-induced platelet aggregation in human platelet-rich plasma
# Assay type: functional, cell-free
# Procedure, shortened: as §1
row,Compound,IC50
1,COc1ccc(/C=C\c2cc(O)cc(O)c2)cc1,33.9 µg

# System: Platelet
# Test: Inhibition of arachidonic acid-induced platelet aggregation in human platelet-rich plasma
# Assay type: functional, cell-free
# Procedure, shortened: as §1
row,Compound,IC50
1,OC[C@H]1O[C@@H](Oc2cc(O)cc(/C=C/c3ccc(O)cc3)c2)[C@H](O)[C@@H](O)[C@@H]1O [PICEID],57.2 µg/mL
